HSF-1 act: increases HSF-1 driven luciferase reporter signal; AID 504408; 300,000 compounds, 1.7% hits; NIH3T3-HGL HSF-1 luciferase reporter, MG132, 8 h; 100% = twice DMSO control signal; activation, % at 9 µM;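 active = mean replicate activation of at least 50% with a set share of replicates each reaching 50%; inconclusive = only one of those two conditions met; inactive = mean below 50% and too few replicates reaching it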;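 also: 0% = median of the neutral control wells and 100% = twice that signal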
GPR7 antag: blocks human GPR7 receptor signaling. GPR7-expressing cells, fluorescence antagonist assay. inhibition, % at 4.4 µM. P48145. 290,000 compounds, 1.1% hits; in the data active = inhibition above about 16%, passing the limit was not always enough;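 also: cells stimulated with the agonist NPW; 0% = agonist with vehicle and 100% = vehicle without agonist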
Target sequence (P48145 whole entry, looked up): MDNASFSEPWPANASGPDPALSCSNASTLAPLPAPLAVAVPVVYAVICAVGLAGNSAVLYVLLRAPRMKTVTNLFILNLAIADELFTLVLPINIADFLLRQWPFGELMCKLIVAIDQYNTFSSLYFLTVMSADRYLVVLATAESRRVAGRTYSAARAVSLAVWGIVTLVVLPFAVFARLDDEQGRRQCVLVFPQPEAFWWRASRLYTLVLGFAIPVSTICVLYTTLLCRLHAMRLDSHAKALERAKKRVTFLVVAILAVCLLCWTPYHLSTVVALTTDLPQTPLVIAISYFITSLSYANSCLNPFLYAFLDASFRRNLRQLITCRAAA
T cruzi repl: blocks replication of Trypanosoma cruzi; T. cruzi beta-gal in NIH3T3, luminescence, 90 h; inhibition, % (test concentration not listed); 300,000 compounds, 1.4% hits; AID 1885;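 active = mean inhibition across valid replicates above about 55%, limit read from the data; inconclusive = mean below that limit but half or more replicates reach it; inactive = mean below it, under half of replicates reach it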;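 also: signal also drops with host cell toxicity which is not excluded here; 0% = plate median of DMSO wells and 100% = zero luminescence signal; higher percent means less beta-gal luminescence so fewer parasites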
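System: NIH/3T3 fibroblasts plus reporter T. cruzi. Medium: DMEM plus 2% FBS. Probe or stimulus: 5000 reporter trypomastigotes per well. Compound: single 50 nL compound addition per well in DMSO. Incubation: co-culture of at least 90 h after 3 h attachment. Detection: GalScreen β-gal luminescence, detergent lysis, 60 min. Evaluation: parasite load inhibition, %.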
Jurkat NFkB inh: lowers PMA/ionomycin-induced NF-kB signal in Jurkat cells; PMA/ionomycin-induced NF-kB luciferase reporter, luminescence; inhibition, % at 4 µM; 330,000 compounds, 0.53% hits; AID 435003; in the data active = inhibition above about 50%
697 NFkB inh: inhibitors of the PMA/ionomycin-induced NF-kB reporter in 697 B cells. inhibition, % at 4 µM. 697 B-cell NF-kB luciferase reporter, 16 h. AID 435022. 330,000 compounds, 0.33% hits; in the data active = inhibition above about 35%
HSF1 inh: HSF1 inhibition. NIH3T3-HGL HSE-luciferase, MG132-induced, luminescence 8 h; active compounds read low. activity change, negative = inhibition, % at 7.5 µM (by protocol). 300,000 compounds, 0.77% hits;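 active = more than half of replicate wells show activity change below -50%, luminescence cut by over half; inconclusive = some wells, but at most half, below -50%; inactive = no replicate well below -50%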;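 also: luciferase reports HSF-1 transcriptional activity via heat shock element; 0% = median of DMSO wells and -100% = zero luminescence signal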
Starred values were filed as active, the others as inactive; ? = inconclusive; / = no result given. Shown are actives, neighbours in structure and some others; about 4.8% of the full set was active somewhere.

SMILES	HSF-1 act	GPR7 antag	T cruzi repl	Jurkat NFkB inh	697 NFkB inh	HSF1 inh
COc1ccccc1-c1ccc(SCC(=O)Nc2cc(C)on2)nn1	60*	8	-7	-1	9	39
CCOC(=O)c1nn(-c2ccc(C)cc2)cc1C(=O)c1ccccc1	59*	-1	17	-128	-118	39
COc1ccc(OCc2cc(C(=O)N3C[C@@H](C)O[C@@H](C)C3)no2)c(Cl)c1	18	-11	-5	-20	-12	10
COC(=O)c1cccc(Nc2cc(C)nc(-c3ccccc3O)n2)c1	31	-9	58*	-4	18	-6
CC(=O)O/N=C/c1c(N2CCOCC2)n(C)c2ccccc12	-10	-5	61*	2	-2	-3
COc1ccc2c(c1)c(CC(=O)Nc1ccc(C(C)=O)cc1)c(C)n2C(=O)c1ccc(Cl)cc1	19	19	35	2	-24	4
CCN(CC)CCn1c2ccccc2c2cnc(N)c(C#N)c21	-29	-9	65*	-13	2	-22
O=C(O)c1ccc(N=Cc2c(O)ccc3ccccc23)cc1	-15	-20	-26	3	-20	-10
CC(C)NC(=O)NS(=O)(=O)c1cnccc1N1CCCCC1	51*	-13	1	-5	-2	27
O=C(c1ccccn1)N(CC1CCCO1)C1(C(=O)NC2CCCCC2)CCCCC1 (stereo not given)	1	6	10	13	-26	-2
COc1cccc(-c2nc(N3CCC(C)CC3)c3ccccc3n2)c1O	-17	-15	44	-8	-3	-2
CN(c1ccccc1)c1nc(N)c([N+](=O)[O-])c(N2CCCCCC2)n1	78*	-26	20	-1	-33	51
Cc1nc(N)sc1-c1csc(Nc2ccccn2)n1	-11	-6	-21	/	/	-16
CCCNC(=O)Cn1c2ccccc2c2nc(=O)cc(C)n21	5	7	-5	8	-8	2
Nc1c(C(=O)O)cnc2c(-c3ccc(Cl)cc3)cnn12	?	-20	-8	-61	-144	39
O=C(Nc1ccc(Cl)cn1)c1ccc([N+](=O)[O-])o1	140*	-2	11	/	/	96
COC(=O)c1sc2nc(C)nc(SCC(=O)Nc3sccc3C(N)=O)c2c1C	/	/	/	1	4	/
Cc1ccc2nc(/C(C#N)=C\c3cc(O)ccc3[N+](=O)[O-])[nH]c2c1	17	-8	4	-11	-5	5
Oc1ccc(NC(=S)N=Nc2c(O)[nH]c3ccccc23)cc1	32	-2	-35	-13	-32	2
Cc1cc(Nc2ccc3c(c2)OCCO3)n2ncnc2n1	1	17*	-2	14	13	-5
O=C(Nc1ccc(Cl)cc1N1CCOCC1)C1CCCCC1	-6	-2	7	4	-14	4
COC(=O)C1=C(C)NC(C)=C(C(=O)OC)C1c1ccc(-c2cccc(Cl)c2Cl)o1	53*	-7	27	2	-5	22
Fc1ccccc1NC(=S)NCCc1cccc(Cl)c1	/	-10	/	-42	-71	/
CC(C)Oc1ccc(CN=C(N)N=C(N)N)cc1Cl	55*	-10	3	-2	-7	6
Cc1ccc(NC(=O)c2cc3c(=O)oc4ccccc4c3s2)nc1	97*	-4	-8	-9	22	54
SMILES	HSF-1 act	GPR7 antag	T cruzi repl	Jurkat NFkB inh	697 NFkB inh	HSF1 inh
COc1ccc(-c2ccc3ccccc3n2)cc1OC	48	-11	-14	-132	-142	24
CCc1nnc(SCC(=O)Nc2ccc(NC(C)=O)cc2)n1-n1cccc1	2	/	-1	0	3	-5
O=C(Nc1cccnc1)c1ccc(-c2ccccc2)cc1	66*	-7	-15	-78	10	28
O=C(N/N=C/C(Br)=C\c1ccccc1)c1ccco1	108*	-2	-15	-67	-141	110
CCNc1nc(NCC)n2c(SCC(=O)Nc3ccc(C(F)(F)F)cc3[N+](=O)[O-])nnc2n1	70*	7	4	15	-2	31
CCCCNC(=O)C1CC(=O)N(CCc2ccccc2)C1 (stereo not given)	-4	-19	-9	-2	10	1
CCSc1nc(CC)c2c(c1C#N)CCCC2	2	-2	33	1	7	-6
Cc1ccc(N2C(=O)N(CC(=O)NC(N)=O)C(=O)C2C)cc1 (stereo not given)	-75	-10	7	0	17	-69*
O=C(CCNC(=O)c1ccc(Cl)cc1)Nc1ncccc1O	-89	-16	-27	5	-11	-87*
O=C(COC(=O)CC1Sc2ccccc2NC1=O)NCc1ccccc1 (stereo not given)	-9	/	-1	-22	-14	0
CCC1Oc2ccc(C)cc2N(CC(=O)N(Cc2cccnc2)Cc2ccc(C)o2)C1=O (stereo not given)	30	-10	57*	5	6	-6
CCOC(=O)Cc1csc(NC(=O)c2sc3nc4ccc(CC)cc4cc3c2N)n1	-64	0	-8	-3	-13	-54*
Cc1c(C(=O)NCCc2ccccc2)oc2ccccc12	62*	-19	-1	-117	-139	32
CCCNC(=O)CN1C(=O)NC(Cc2c[nH]c3ccccc23)C1=O (stereo not given)	-6	1	-16	2	17	-7
CCc1ccc2[nH]c(=O)c(CN(Cc3ccccc3)C(=O)Nc3ccccc3OC)cc2c1	30	-18	66*	-2	-88	0
Fc1cccc(NC(=S)N2CCn3cccc3C2c2cccnc2)c1 (stereo not given)	3	-3	63*	3	-7	-6
CCCn1c(N)c(C(=O)CN(C)CC(=O)Nc2ccc(F)cc2)c(=O)[nH]c1=O	/	/	/	1	14	/
COc1ccc(NC(=O)COc2ccc(-c3nn(C)c(=O)c4ccccc34)cc2)cc1	-86	-3	19	-8	13	-83*
O=C(Nc1cccc(-c2ccc(N3CCCCC3)nn2)c1)C(F)(F)F	-54	5	2	-48	-114	?
CSc1nnc(NC(=O)c2nc(S(=O)(=O)Cc3ccccc3)ncc2Cl)s1	-28	-12	-13	6	-25	-27
O=C(Nc1ccccc1N1CCOCC1)C1CCN(S(=O)(=O)c2ccc(F)cc2)CC1	9	2	-6	-2	19	-9
C=CCn1c(C)c(/C=C/c2cc[n+](C)cc2)c2ccccc21	-10	-1	74*	26	-3	-7
CC(=O)c1c(C)[nH]c(C(=O)CN2CCN(S(=O)(=O)c3ccccc3)CC2)c1C	/	/	/	-2	10	/
